# This sample holds only a part of the variants without activity.
# B1: tRNA (parent)
# chain: GUUCCGUUGGCGUAAUGGUAACGCGUCUCCCUCCUAAGGAGAAGACUGCGGGUUCGAGUCCCGUACGGAACG
# Variants of: B1
# Assay: yeast fitness relative to wild type (ratio to wild type); higher = fitter; tRNA-Arg(CCU), competitive growth, 37 C, YPD
# Procedure, shortened: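 Gene amplicons from the start population and from each of six end populations were read by 100-nucleotide paired-end sequencing. Those end populations came from pooled Saccharomyces cerevisiae strains carrying tRNA-Arg(CCU) gene variants at the native locus, competed in YPD at 37°C for 24 hours. Fitness relative to wild type was worked out from changes in genotype frequencies. Genotypes needed ≥ 100 starting reads, and estimates < 0.5 were set to 0.5.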
row,Variant,yeast fitness
1,GUUCCGUUAGCGUAAUGGUAACGCGUCUCCCUCCUAAGGAGAAGACUGCGGGUUCGUGUCCCGUCCGGCACG [G9A A57U A65C A69C],≤ 0.5
2,GUUCCGUUAGCGUAAUGGUAACGCGUCUCCCUCCUAAGGAGCAGACUGCGGGUUGGAGUCCCGUACGGAACG [G9A A42C C55G],≤ 0.5
3,GUUCCGUUAGCGUAAUGGUAACGCGUCUCCCUCCUAAGGUGAAGACUGCGCGUUCGAGUCCCGUAUUGAACG [G9A A40U G51C C66U G67U],≤ 0.5
4,GUUCCGUUAGCGUAAUGGUAACGCGUCUCCCUCCUAAGGCGAAGACUGCGGGUUCGAGUCCCGUAUGGAACG [G9A A40C C66U],0.719
5,GUUCCGUUAGCGUAAUGGUAACGCGUCUCCCUCCUAAGGAGACGACUGCGGGUUCGUGUCCCGUACGGAACG [G9A A43C A57U],≤ 0.5
6,GUUCCGUUAGCGUAAUGGUAACGCGUCUCCCUCCUAAGGAGACGACUGCGGGUUCGCGUCCCGUACGGAACG [G9A A43C A57C],0.569
7,GUUCCGUUAGCGUAAUGGUAACGCGUCUCCCUCCUUAGAAGAAGACUGCGGGUACGAGUCCCGUACGGAACG [G9A A36U G39A U54A],≤ 0.5
8,GUUCCGUUAGCGUAAUGGUAACGCGUCUCCCUCCUAAGGAGAAGACUGCGGGUUCGUGUCCCGUACGGAACG [G9A A57U],0.672
9,GUUCCGUUAGCGUAAUGGUAACGCGUCUCCCUCCUAAGGAGAGGACUGCGGGUUCGAGUCCCAUACGGAACG [G9A A43G G63A],≤ 0.5
10,GUUCCGUUAGCGUAAUGGUAACGCGUCUCCCUCCUAAGGAGACGACUGCGGGUUCGAGUCCGGUACGGAACG [G9A A43C C62G],≤ 0.5
11,GUUCCGUUAGCGUAAUGGUAACGCGUCUCCCUCCUAAGGAGAAGUCUGCAGGUUCGACUCCCGUACGGAACG [G9A A45U G50A G58C],0.975
12,GUUCCGUUAGCGUAAUGGUAACGCGUCUCCCUCCUAAGGAGAUGACUGUGGGUUCGAGUCCCGUACGGAACG [G9A A43U C49U],0.744
13,GUUCCGUUAGCGUAAUGGUAACGCGUCUCCCUCCUAAGGAGGAGACUGCGGGUUCGAGUCACGUACGGAACG [G9A A42G C61A],0.611
14,GUUCCGUUAGCGUAAUGGUAACGCGUCUCCCUCCUAAGGGGAAGACUGCGGGUUCGAGUUCCGUACGGAACG [G9A A40G C60U],≤ 0.5
15,GUUCCGUUAGCGUAAUGGUAACGCGUCUCCCUCCUAAGGAGAAGCCUGCGGGUUCGAGUCCCGCCCGGAACG [G9A A45C U64C A65C],0.648
16,GUUCCGUUAGCGUAAUGGUAACGCGUCUCCCUCCUAAGGAGACGACUGCGGGUUCGAGUCCCGUACGGUCCG [G9A A43C A69U A70C],0.782
17,GUUCCGUUAGCGUAAUGGUAACGCGUCUCCCUCCUAAGGAGAAGGCUGCGGGUUCGAGUCCCGUACGGAACG [G9A A45G],1.01
18,GUUCCGUUAGCGUAAUGGUAACGCGUCUCCCUCCUAAGGAGAAGUCUGCGGGUUCGAGUCCCGUACGGAACG [G9A A45U],0.86
19,GUUCCGUUAGCGUAAUGGUAACGCGUCUCCCUCCUACGGAGAAGACUGCGGGUUCGAGUCCCGUACCGAACG [G9A A37C G67C],≤ 0.5

row,Variant,yeast fitness
1,GUUCCGUUAGCGUAAUGGUAACGCGUCUCCCUCCUAAGGAGAAGACUGCGGGUUCGUGUCCCGUUCGGAACG [G9A A57U A65U],0.532
2,GUUCCGUUAGCGUAAUGGUAACGCGUCUCCCUCCUAAGGAGAAGUCUGCGGGUUCGAGUCCAGUACGGAACG [G9A A45U C62A],≤ 0.5
3,GUUCCGUUAGCGUAAUGGUAACGCGUCUCCCUCCUAGGGUGAAGACUGAGGGUUCGUGUCCCGUACGGAACG [G9A A37G A40U C49A A57U],≤ 0.5
4,GUUCCGUUAGCGUAAUGGUAACGCGUCUCCCUCCUAAGGAGAGGACUGCGGGUUCGAGUCCCGUACGGAACG [G9A A43G],0.987
5,GUUCCGUUAGCGUAAUGGUAACGCGUCUCCCUCCUACGGAGAAGACUGCGGGUCCGAGUCCCGUACCGAACG [G9A A37C U54C G67C],≤ 0.5
6,GUUCCGUUAGCGUAAUGGUAACGCGUCUCCCUCCUACGGAGACGACUGCGGGUUCGAGUCCCGUACGGAACG [G9A A37C A43C],0.524
7,GUUCCGUUAGCGUAAUGGUAACGCGUCUCCCUCCUACGGAGAAGACUGCGGGUUCGAGUCCCGUACGGAACG [G9A A37C],0.918
8,GUUCCGUUAGCGUAAUGGUAACGCGUCUCCCUCCUAAGGAGAAGCGUGCGGGUUCGUGUCCCGUACGGAACG [G9A A45C C46G A57U],≤ 0.5
9,GUUCCGUUAGCGUAAUGGUAACGCGUCUCCCUCCUAAGGAGGAGACUGAGGGUUCGAAUCCCGUACGGAACG [G9A A42G C49A G58A],≤ 0.5
10,GUUCCGUUAGCGUAAUGGUAACGCGUCUCCCUCCUAAGGCGAAGGCUGCGGGUUCGGGUCCCGUACGGAACG [G9A A40C A45G A57G],≤ 0.5
11,GUUCCGUUAGCGUAAUGGUAACGCGUCUCCCUCCUAAGGAGAAGGCUGCGGGUUCGAGUCCCGUACGCAACG [G9A A45G G68C],0.543
12,GUUCCGUUAGCGUAAUGGUAACGCGUCUCCCUCCUAAGGCGAAGACUCCGGGUUCGGGUCCCGUACGGAACG [G9A A40C G48C A57G],≤ 0.5
13,GUUCCGUUAGCGUAAUGGUAACGCGUCUCCCUCCUAAGGAGAAGACUGCGGGUUCGGGUCCCGUACAGAACG [G9A A57G G67A],0.558
14,GUUCCGUUAGCGUAAUGGUAACGCGUCUCCCUCCUAAGGAGACGACUGCGGGUUCGUGUCCCGUAUGGAACG [G9A A43C A57U C66U],0.516
15,GUUCCGUUAGCGUAAUGGUAACGCGUCUCCCUCCUAAGGGGAAGACUGCGGGUUCGAGUCCCGUAUGGAACG [G9A A40G C66U],≤ 0.5
16,GUUCCGUUAGCGUAAUGGUAACGCGUCUCCCUCCUAAGGCGAAGACUGCGGGUCCGAGUCCCGUACGGAACG [G9A A40C U54C],0.753
17,GUUCCGUUAGCGUAAUGGUAACGCGUCUCCCUCCUAAGGAGAAGACUGCGGGUUCGUGUCCCGUAUGGAACG [G9A A57U C66U],0.548
18,GUUCCGUUAGCGUAAUGGUAACGCGUCUCCCUCCUAAGGAGAGGACUGCGGGUUCGAGACCCGUACGGAACG [G9A A43G U59A],0.535
19,GUUCCGUUAGCGUAAUGGUAACGCGUCUCCCUCCUAAGGAGAAGCCUGCGGGAUCGAGUCCCCUACGGAACG [G9A A45C U53A G63C],≤ 0.5

# Source: the RNAGym collection of RNA variant scans (doi:10.1126/science.aae0568)
